56 compounds from ChEMBL document CHEMBL1811868, “Structure-activity relationship of 2-hydroxy-2-aryl-2,3-dihydro-imidazo[1,2-a]pyrimidinium salts and 2N-substituted 4(5)-aryl-2-amino-1H-imidazoles as inhibitors of biofilm formation by Salmonella Typhimurium and Pseudomonas aeruginosa” (Bioorg Med Chem, 2011) can be followed below.

Some results are limits rather than exact numbers.

The term IC50 denotes the concentration that inhibits the measured activity by half.

One test concerns Salmonella typhimurium. Kind of test: Antimicrobial activity against Salmonella Typhimurium ATCC 14028 assessed as inhibition of biofilm formation after 24 hrs by spectrophotometry. Type of test: functional, organism-based, Salmonella enterica subsp. enterica serovar Typhimurium. The following applies: for IC50: Salmonella enterica, ATCC 14028, 24 h. The method, boiled down:
(§1)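 Static peg-lid biofilm prevention assay. Twofold serial dilutions in TSB diluted 1/20, 2–3 repeats per compound. Overnight S. Typhimurium ATCC14028 (LB-grown) or P. aeruginosa PA14 (TSB-grown) cultures were diluted 1:100, giving ~10^6 cells/well, then incubated 24 h at 25 °C without shaking. Pegs were PBS-washed, stained 30 min with 0.1% crystal violet, extracted with 30% acetic acid and read at OD570. IC50 was fitted from the concentration gradient.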

A further test concerns Pseudomonas aeruginosa. Kind of test: Antimicrobial activity against Pseudomonas aeruginosa PA14 assessed as inhibition of biofilm formation after 24 hrs by spectrophotometry. Format: functional, organism-based. Particulars: PA14, 24 h. The method, boiled down:
as §1

Regarding `CNc1ncc(-c2ccc(O)cc2)[nH]1`, the half-inhibitory concentration (IC50) with Salmonella typhimurium came out at 160 µM.
For `COc1cccc(CNc2ncc(-c3ccc(-c4ccc(-c5ccccc5)cc4)cc3)[nH]2)c1`, the IC50 in the test on Salmonella typhimurium and with Pseudomonas aeruginosa was > 800 µM each time.
As for `CCCCCCNc1ncc(-c2ccc(F)cc2)[nH]1`, the IC50 was > 400 µM with Salmonella typhimurium and 12.5 µM with Pseudomonas aeruginosa.
The matching figures for `CCCCCCCCN1c2nccc[n+]2C[C@@]1(O)c1cccc2ccccc12`: 14.7 µM and 15.1 µM.
For `O[C@@]1(c2ccc(Cl)cc2)C[n+]2cccnc2N1C1CC1` the same measures were 82.7 µM and 179 µM.
`CCCCCCCCN1c2nccc[n+]2C[C@@]1(O)c1ccc(F)cc1`: in the test with Salmonella typhimurium, the IC50 came to 7.6 µM.
With `CCCCCCCCNc1ncc(-c2ccc(Br)cc2)[nH]1`, the IC50 with Salmonella typhimurium was 1.9 µM; in the test on Pseudomonas aeruginosa, > 800 µM.
As for `CCCCCCN1c2nccc[n+]2C[C@@]1(O)c1ccc(Cl)cc1`, the IC50 with Salmonella typhimurium was 13.7 µM; with Pseudomonas aeruginosa, 79.8 µM.
The matching figures for `CCCCCNc1ncc(-c2ccc(Cl)cc2)[nH]1`: > 400 µM and 6.3 µM.
The matching figures for `CCCCCCCCNc1ncc(-c2ccc(F)cc2)[nH]1`: > 400 µM and 3.1 µM.
For `CC(C)CN1c2nccc[n+]2C[C@@]1(O)c1ccccc1` the same measures were 131 µM and 289 µM.
With `CCCCCCCCN1c2nccc[n+]2C[C@@]1(O)c1ccc(-c2ccc(-c3ccccc3)cc2)cc1`, the IC50 was 52.8 µM with Salmonella typhimurium and 336 µM in the test with Pseudomonas aeruginosa.
In the case of `CC(C)Nc1ncc(-c2ccccc2)[nH]1`, the figures for the IC50 with Salmonella typhimurium and with Pseudomonas aeruginosa were > 800 µM and 261 µM, respectively.
For `CC(C)(C)N1c2nccc[n+]2C[C@@]1(O)c1ccc([N+](=O)[O-])cc1` the same measures were 211 µM and 41.5 µM.
For the compound `CCCCN1c2nccc[n+]2C[C@@]1(O)c1ccc(F)cc1`, the IC50 with Salmonella typhimurium is 163 µM.
As to `CC(C)N1c2nccc[n+]2C[C@@]1(O)c1ccc([N+](=O)[O-])cc1`, the figures for the IC50 in the test with Salmonella typhimurium and in the test with Pseudomonas aeruginosa were 466 µM and 192 µM, respectively.
For `CCCCCCCCN1c2nccc[n+]2C[C@@]1(O)c1ccc(OC)cc1`, in the test on Salmonella typhimurium, the IC50 amounted to 10.5 µM.
Take `COc1ccc(CNc2ncc(-c3ccc([N+](=O)[O-])cc3)[nH]2)cc1`: the half-maximal inhibitory concentration (IC50) in the test with Salmonella typhimurium and in the test with Pseudomonas aeruginosa was > 800 µM each time.
Regarding `COc1ccc(CN2c3nccc[n+]3C[C@@]2(O)c2ccc(Br)cc2)cc1`, the IC50 in the test with Salmonella typhimurium turned out to be 110 µM.
Take `COc1cccc(CNc2ncc(-c3ccc(Cl)c(Cl)c3)[nH]2)c1`: the IC50 in the test with Salmonella typhimurium and in the test on Pseudomonas aeruginosa was > 800 µM throughout.
Regarding `CC(C)N1c2nccc[n+]2C[C@@]1(O)c1ccccc1`, the IC50 in the test on Salmonella typhimurium is 540 µM; with Pseudomonas aeruginosa it was > 400 µM.
With `c1ccc2c(-c3cnc(NCc4ccc5c(c4)OCO5)[nH]3)cccc2c1`, in the test on Pseudomonas aeruginosa, the IC50 came out at 10.5 µM.
Regarding `CCCCCCN1c2nccc[n+]2C[C@@]1(O)c1ccccc1`, the figures for the IC50 in the test with Salmonella typhimurium and with Pseudomonas aeruginosa were 102 µM and 406 µM, respectively.
The matching figures for `CCCCCCCCN1c2nccc[n+]2C[C@@]1(O)c1ccc(-c2ccc([N+](=O)[O-])cc2)cc1`: 31 µM and 215 µM.
For the compound `O[C@@]1(c2ccccc2)C[n+]2cccnc2N1Cc1ccccc1`, the 50% inhibitory concentration (IC50) in the test on Salmonella typhimurium came to 212 µM.
The same measure, in the same setting: in the case of `CCCCCCCCCCN1c2nccc[n+]2C[C@@]1(O)c1ccc(Cl)c(Cl)c1` it was 32.4 µM.
In the case of `CCCCCCCCNc1ncc(-c2ccc(Cl)cc2)[nH]1`, the IC50 is > 400 µM with Salmonella typhimurium and 1.6 µM in the test on Pseudomonas aeruginosa.
Regarding `CCCCN1c2nccc[n+]2C[C@@]1(O)c1ccc(Br)cc1`, the IC50 with Salmonella typhimurium is 90.1 µM.
Consider `CC(C)CN1c2nccc[n+]2C[C@@]1(O)c1ccc([N+](=O)[O-])cc1`, for which the IC50 in the test on Salmonella typhimurium was found to be 322 µM; with Pseudomonas aeruginosa, 192 µM.
For `CCCCCCCCCCCCCCN1c2nccc[n+]2C[C@@]1(O)c1ccc(Cl)cc1` the same measures were > 800 µM and > 800 µM.
As to `CN1c2nccc[n+]2C[C@@]1(O)c1ccccc1`, the values for the IC50 with Salmonella typhimurium and in the test on Pseudomonas aeruginosa were > 800 µM and > 400 µM, respectively.
Regarding `CCCCCCCCNc1ncc(-c2ccc(OC)cc2)[nH]1`, the “inhibition (INH)” value with Salmonella typhimurium was determined as 50%. For the same compound, the IC50 was 400 µM with Salmonella typhimurium and > 800 µM in the test on Pseudomonas aeruginosa.
With `CCCCCCCCCCN1c2nccc[n+]2C[C@@]1(O)c1ccc(F)cc1`, the IC50 in the test on Salmonella typhimurium came out at 20 µM.
On to `CCN1c2nccc[n+]2C[C@@]1(O)c1ccc([N+](=O)[O-])cc1`, for which the figures for the IC50 in the test on Salmonella typhimurium and in the test on Pseudomonas aeruginosa were 579 µM and > 800 µM, respectively.
For `CCCCCCCCN1c2nccc[n+]2C[C@@]1(O)c1ccc(S(C)(=O)=O)cc1` the same measures were 60.3 µM and 99.9 µM.
Take `O=[N+]([O-])c1ccc([C@]2(O)C[n+]3cccnc3N2C2CC2)cc1`: the IC50 with Salmonella typhimurium was found to be 125 µM; in the test on Pseudomonas aeruginosa, 20.4 µM.
Regarding `CN1c2nccc[n+]2C[C@@]1(O)c1ccc(F)cc1`, in the test on Salmonella typhimurium, the IC50 was 1820 µM.
In the case of `CCCCCCCCN1c2nccc[n+]2C[C@@]1(O)c1ccc(SC)cc1`, the values for the IC50 in the test on Salmonella typhimurium and in the test on Pseudomonas aeruginosa were 13.2 µM and 36.5 µM, respectively.
Regarding `O=[N+]([O-])c1ccc([C@]2(O)C[n+]3cccnc3N2C23CC4CC(CC(C4)C2)C3)cc1`, the values for the IC50 in the test on Salmonella typhimurium and in the test with Pseudomonas aeruginosa were 8.8 µM and 14.4 µM, respectively.
The matching figures for `CCCCCCCCCCCCCN1c2nccc[n+]2C[C@@]1(O)c1ccc(Cl)cc1`: 316 µM and > 800 µM.
For `CCCCCN1c2nccc[n+]2C[C@@]1(O)c1ccccc1` the same measures were 278 µM and 565 µM.
`CCCCCCCCN1c2nccc[n+]2C[C@@]1(O)c1ccc(Cl)c(Cl)c1`: the concentration for half-maximal inhibition (IC50) in the test with Salmonella typhimurium was 7.1 µM.
In the case of `CCCCN1c2nccc[n+]2C[C@@]1(O)c1ccccc1`, the IC50 was 410 µM in the test with Salmonella typhimurium and > 400 µM with Pseudomonas aeruginosa.
For `CN1c2nccc[n+]2C[C@@]1(O)c1ccc([N+](=O)[O-])cc1`, the results for the IC50 in the test with Salmonella typhimurium and with Pseudomonas aeruginosa were 698 µM and > 400 µM, respectively.
The matching figures for `CCCCCCCN1c2nccc[n+]2C[C@@]1(O)c1ccc(Cl)cc1`: 6.7 µM and 36.9 µM.
As for `CN1c2nccc[n+]2C[C@@]1(O)c1cccc([N+](=O)[O-])c1`, the half-inhibitory concentration (IC50) in the test on Salmonella typhimurium came to 564 µM.
Take `CCCCCCCCNc1ncc(-c2ccc(Cl)c(Cl)c2)[nH]1`: in the test with Salmonella typhimurium, the “inhibition (INH)” value stood at 50% and the IC50 was 118 µM. Also, the IC50 with Pseudomonas aeruginosa was > 800 µM.
On to `CCCCCCCCCCCCN1c2nccc[n+]2C[C@@]1(O)c1ccc(Cl)cc1`, for which the IC50 is 122 µM in the test with Salmonella typhimurium and > 800 µM with Pseudomonas aeruginosa.
The matching figures for `Clc1ccc(-c2cnc(NC3CCCCC3)[nH]2)cc1`: > 800 µM and 25 µM.
On to `O=[N+]([O-])c1ccc([C@]2(O)C[n+]3cccnc3N2Cc2ccccc2)cc1`, for which, in the test on Salmonella typhimurium, the IC50 came out at 174 µM.
As for `CCCCCCCCNc1ncc(-c2cccc3ccccc23)[nH]1`, in the test on Salmonella typhimurium, the “inhibition (INH)” value is given as 50% and the IC50 was determined as 238 µM. Also, the IC50 in the test on Pseudomonas aeruginosa is > 800 µM.
Consider `O[C@@]1(c2ccc(Cl)cc2)C[n+]2cccnc2N1C1CCC1`, for which the IC50 in the test on Salmonella typhimurium was 121 µM; in the test with Pseudomonas aeruginosa, 372 µM.
`CCCCN1c2nccc[n+]2C[C@@]1(O)c1ccc([N+](=O)[O-])cc1`: the results for the IC50 with Salmonella typhimurium and in the test on Pseudomonas aeruginosa were 293 µM and 145 µM, respectively.
For `CCCCCCCCCNc1ncc(-c2ccc(Cl)cc2)[nH]1`, the IC50 with Salmonella typhimurium was > 800 µM.
Same read-out and setting: in the case of `CCCCN1c2nccc[n+]2C[C@@]1(O)c1ccc(OC)cc1` it was 314 µM; in that of `CNc1ncc(-c2ccc(F)c(F)c2)[nH]1`, 602 µM.
